A word on the MIC: it is the lowest concentration found to suppress growth. By IC50 is commonly meant the concentration that inhibits the measured activity by half. A low value points to greater potency.

One test concerns S. pneumoniae. Kind of test: Broth microdilution MIC, S. pneumoniae. The conditions noted are these: Streptococcus pneumoniae, 24 h, read-out: MIC, Bacteria, S. pneumoniae. The test is classed as cell-based. An outline of the steps:
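S. pneumoniae clinical isolate, from paediatric community-acquired pneumonia. CLSI M7-A7 broth microdilution in Mueller Hinton broth with 2.5% lysed sheep blood, inoculum about 2 × 10^8 CFU/mL. Serial test-compound dilutions, 37°C for 24 h. MIC was the lowest concentration suppressing visible growth.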
For orientation: Dilution methods test growth across graded concentrations, often in twofold steps.

Test [1] deals with T1, Human mitochondrial LeuRS (Homo sapiens, UniProt Q15031).
T1 sequence (Q15031 1-903): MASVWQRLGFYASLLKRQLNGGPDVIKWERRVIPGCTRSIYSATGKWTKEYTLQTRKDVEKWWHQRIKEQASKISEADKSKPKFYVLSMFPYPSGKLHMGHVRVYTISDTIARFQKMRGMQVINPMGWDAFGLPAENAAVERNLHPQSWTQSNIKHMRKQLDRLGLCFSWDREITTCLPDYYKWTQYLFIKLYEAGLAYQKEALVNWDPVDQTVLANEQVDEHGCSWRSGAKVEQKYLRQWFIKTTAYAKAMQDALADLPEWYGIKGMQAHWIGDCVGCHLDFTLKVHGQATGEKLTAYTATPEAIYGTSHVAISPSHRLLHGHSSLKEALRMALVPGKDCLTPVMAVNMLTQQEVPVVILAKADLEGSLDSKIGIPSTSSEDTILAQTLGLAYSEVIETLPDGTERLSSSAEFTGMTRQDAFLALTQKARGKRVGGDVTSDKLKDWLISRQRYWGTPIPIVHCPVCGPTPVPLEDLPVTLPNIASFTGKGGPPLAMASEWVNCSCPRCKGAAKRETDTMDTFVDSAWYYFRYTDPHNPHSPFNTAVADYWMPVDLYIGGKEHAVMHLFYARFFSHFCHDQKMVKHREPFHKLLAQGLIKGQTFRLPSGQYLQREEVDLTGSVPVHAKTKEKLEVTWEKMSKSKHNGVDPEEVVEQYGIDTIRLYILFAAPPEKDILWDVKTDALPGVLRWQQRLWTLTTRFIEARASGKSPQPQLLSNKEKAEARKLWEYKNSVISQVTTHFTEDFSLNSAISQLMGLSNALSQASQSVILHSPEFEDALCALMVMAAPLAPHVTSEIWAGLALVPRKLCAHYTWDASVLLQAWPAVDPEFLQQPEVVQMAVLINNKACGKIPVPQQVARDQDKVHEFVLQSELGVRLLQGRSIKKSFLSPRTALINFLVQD
Kind of test: Aminoacylation inhibition. Format: biochemical. A digest of the protocol: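 Human cytosolic or mitochondrial LeuRS, expressed in E. coli. Aminoacylation run at 30°C. At least six test-compound concentrations were tested, with enzyme amount set to form 10 pmol Leu-tRNALeu in 5 min. IC50 was taken from a fitted dose-response curve, as the mean of at least two independent experiments.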

Test [2] relates to E. coli strains containing pET30a-eclrs. Description: MIC upon overexpression of EcLeuRS. The test is classed as cell-based, Escherichia coli. The note with it: induced by IPTG. An outline of the steps:
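E. coli transformants carrying pET30a-eclrs, with the empty pET30a vector strain as control. Both were induced with 10 μM IPTG and tested by broth microdilution in Mueller Hinton broth (37°C, 24 h). MICs were read as the lowest concentration without visible growth and compared between the two strains.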

The next test concerns the target T2, SpLeuRS Y332D (Streptococcus pneumoniae serotype 4, UniProt Q97SS0, Y332D).
T2 sequence (Q97SS0 1-833 Y332D): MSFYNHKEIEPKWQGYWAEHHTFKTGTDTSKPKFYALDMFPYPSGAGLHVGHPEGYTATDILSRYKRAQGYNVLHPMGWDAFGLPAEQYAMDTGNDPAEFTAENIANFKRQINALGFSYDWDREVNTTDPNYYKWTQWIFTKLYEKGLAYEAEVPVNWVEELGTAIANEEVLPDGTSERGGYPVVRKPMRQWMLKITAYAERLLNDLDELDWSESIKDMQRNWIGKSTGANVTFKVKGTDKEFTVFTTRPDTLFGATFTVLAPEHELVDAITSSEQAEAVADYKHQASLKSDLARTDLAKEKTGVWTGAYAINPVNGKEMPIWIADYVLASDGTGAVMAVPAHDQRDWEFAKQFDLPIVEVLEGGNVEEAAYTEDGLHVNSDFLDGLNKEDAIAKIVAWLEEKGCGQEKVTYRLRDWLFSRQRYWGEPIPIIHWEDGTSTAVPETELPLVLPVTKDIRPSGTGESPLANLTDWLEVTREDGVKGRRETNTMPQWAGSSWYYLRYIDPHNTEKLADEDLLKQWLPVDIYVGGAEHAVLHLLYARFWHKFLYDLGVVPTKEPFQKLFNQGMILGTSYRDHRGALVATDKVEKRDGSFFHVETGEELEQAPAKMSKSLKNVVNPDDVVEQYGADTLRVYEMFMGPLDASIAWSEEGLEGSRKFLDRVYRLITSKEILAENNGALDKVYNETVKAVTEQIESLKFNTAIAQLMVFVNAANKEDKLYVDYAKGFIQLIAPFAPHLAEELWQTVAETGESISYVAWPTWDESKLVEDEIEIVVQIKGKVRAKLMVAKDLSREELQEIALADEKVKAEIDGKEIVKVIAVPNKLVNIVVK
Description: Aminoacylation by SpLeuRS Y332D mutant. Format: biochemical. The note with it: 50 μM ZCL039. A digest of the protocol:
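Aminoacylation at 37°C, started with 4 mM ATP. Point mutants were made by site-directed mutagenesis. The MmLinker chimera has CP1 Lys226–Thr411 replaced by a nonapeptide. Means of three independent experiments.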

The structures appear in SMILES notation. In brackets after ≈: the same amount, converted by molar mass. Some results are limits rather than exact numbers.

As for `OB1OCc2ccc(C(O)c3ccccc3)cc21` (stereo not shown) [ZCL039, [6-(1-phenyl-1-hydroxylmethyl)]-1,3-dihydro-1-hydroxy-2,1-benzoxaborole], the MIC with S. pneumoniae is 5 µg/mL (≈ 20.8 µM). Besides, the IC50 in test [1] was more than 250 µM. Besides, the “Increase in the MIC, pET30a-eclrs vs pET30a” value in test [2] is listed as “over 4 fold”. The “Effect on synthetic activity of Y332D mutant” value at SpLeuRS Y332D was “did not affect”.
